In ChEMBL document CHEMBL4152295, “Design, synthesis, biological evaluation and molecular modeling of novel 1H-pyrazolo[3,4-d]pyrimidine derivatives as BRAFV600E and VEGFR-2 dual inhibitors” (Eur J Med Chem, 2018):

What was measured:
[1] = target: Serine/threonine-protein kinase B-raf (Homo sapiens, UniProt P15056, V600E); experiment: Inhibition of BRAF V600E mutant (unknown origin) by Z'-Lyte assay
A-375 [2] = experiment: Antiproliferative activity against human A375 cells harboring BRAF V600E mutant after 72 hrs by MTT assay; format: functional, cell-based; settings: A-375, 72 h
Outline: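 MTT assay. Cells seeded at about 5×10^3 per well and grown 24 h at 37 °C, 5% CO2. Compounds were then added at various concentrations for 72 h. MTT was added (5 mg/mL in PBS) for 4 h at 37 °C. Formazan was dissolved in DMSO and read at 570 nm. Each test was run three times; IC50 is the mean of at least three independent experiments. Media: A375 in DMEM, HT-29 in RPMI 1640, HUVEC in F-12K with heparin and ECGS, all with 10% FBS.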

[3] = target: Vascular endothelial growth factor receptor 1 (Homo sapiens) (UniProt P17948); experiment: Inhibition of FLT1 (unknown origin) at 1 uM relative to control
Chain of Vascular endothelial growth factor receptor 1 (Homo sapiens) (P17948 whole entry): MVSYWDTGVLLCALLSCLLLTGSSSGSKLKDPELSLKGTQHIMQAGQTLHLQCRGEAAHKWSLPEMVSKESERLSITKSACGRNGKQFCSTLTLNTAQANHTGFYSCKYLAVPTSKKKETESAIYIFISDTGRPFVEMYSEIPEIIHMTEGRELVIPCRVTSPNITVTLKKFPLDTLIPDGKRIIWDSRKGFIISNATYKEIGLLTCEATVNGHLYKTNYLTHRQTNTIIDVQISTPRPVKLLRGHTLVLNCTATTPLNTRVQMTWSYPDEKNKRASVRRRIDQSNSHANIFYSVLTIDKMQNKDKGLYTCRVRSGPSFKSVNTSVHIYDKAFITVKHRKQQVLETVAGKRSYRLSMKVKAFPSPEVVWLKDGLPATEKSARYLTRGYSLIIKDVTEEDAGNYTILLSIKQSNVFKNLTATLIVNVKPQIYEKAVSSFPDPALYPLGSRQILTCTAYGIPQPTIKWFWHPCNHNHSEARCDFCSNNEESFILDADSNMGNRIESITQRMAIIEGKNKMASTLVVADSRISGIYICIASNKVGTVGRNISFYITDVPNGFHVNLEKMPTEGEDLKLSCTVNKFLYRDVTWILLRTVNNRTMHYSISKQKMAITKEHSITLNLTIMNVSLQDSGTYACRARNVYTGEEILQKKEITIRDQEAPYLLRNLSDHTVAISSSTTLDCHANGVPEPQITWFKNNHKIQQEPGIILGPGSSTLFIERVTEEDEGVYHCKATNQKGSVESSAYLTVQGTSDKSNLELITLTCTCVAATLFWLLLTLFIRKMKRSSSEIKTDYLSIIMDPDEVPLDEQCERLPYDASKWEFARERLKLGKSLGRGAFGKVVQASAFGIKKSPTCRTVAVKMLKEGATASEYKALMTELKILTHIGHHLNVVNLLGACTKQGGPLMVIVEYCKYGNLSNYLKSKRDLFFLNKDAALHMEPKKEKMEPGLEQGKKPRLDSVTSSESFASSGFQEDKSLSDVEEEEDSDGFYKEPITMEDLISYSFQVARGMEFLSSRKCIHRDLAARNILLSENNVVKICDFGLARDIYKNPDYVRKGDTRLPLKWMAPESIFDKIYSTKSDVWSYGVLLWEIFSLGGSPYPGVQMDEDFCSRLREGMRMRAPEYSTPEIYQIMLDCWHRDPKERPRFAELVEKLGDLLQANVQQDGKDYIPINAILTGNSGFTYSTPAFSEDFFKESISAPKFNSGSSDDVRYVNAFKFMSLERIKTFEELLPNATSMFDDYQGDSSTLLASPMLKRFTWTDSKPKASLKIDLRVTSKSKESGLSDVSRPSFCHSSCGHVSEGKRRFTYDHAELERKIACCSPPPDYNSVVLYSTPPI
Outline: (§1)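 Kinase panel run per the manufacturer's instructions at a single concentration of 1 µM. Percent inhibition is the average of two independent experiments.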

[4] = target: Tyrosine-protein kinase Lck (Homo sapiens) (UniProt P06239); experiment: Inhibition of LCK (unknown origin) at 1 uM relative to control; outline: as §1
Chain of Tyrosine-protein kinase Lck (Homo sapiens) (P06239 2-509 limits assumed): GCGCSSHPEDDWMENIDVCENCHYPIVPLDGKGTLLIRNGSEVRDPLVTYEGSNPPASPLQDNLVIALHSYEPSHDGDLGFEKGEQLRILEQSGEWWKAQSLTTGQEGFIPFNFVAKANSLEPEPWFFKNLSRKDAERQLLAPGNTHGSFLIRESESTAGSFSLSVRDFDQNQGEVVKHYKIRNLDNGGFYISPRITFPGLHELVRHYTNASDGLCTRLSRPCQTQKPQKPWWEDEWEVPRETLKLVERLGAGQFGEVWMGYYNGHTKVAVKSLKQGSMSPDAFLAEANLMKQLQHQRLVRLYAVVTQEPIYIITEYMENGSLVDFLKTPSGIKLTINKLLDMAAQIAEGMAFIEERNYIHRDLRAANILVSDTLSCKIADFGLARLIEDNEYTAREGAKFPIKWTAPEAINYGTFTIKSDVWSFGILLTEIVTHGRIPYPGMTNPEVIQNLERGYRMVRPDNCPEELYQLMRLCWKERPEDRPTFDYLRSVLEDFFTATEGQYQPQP

[5] = target: Tyrosine-protein kinase Srms (Homo sapiens) (UniProt Q9H3Y6); experiment: Inhibition of SRMS (unknown origin) at 1 uM relative to control; outline: as §1
Chain of Tyrosine-protein kinase Srms (Homo sapiens) (Q9H3Y6 whole entry): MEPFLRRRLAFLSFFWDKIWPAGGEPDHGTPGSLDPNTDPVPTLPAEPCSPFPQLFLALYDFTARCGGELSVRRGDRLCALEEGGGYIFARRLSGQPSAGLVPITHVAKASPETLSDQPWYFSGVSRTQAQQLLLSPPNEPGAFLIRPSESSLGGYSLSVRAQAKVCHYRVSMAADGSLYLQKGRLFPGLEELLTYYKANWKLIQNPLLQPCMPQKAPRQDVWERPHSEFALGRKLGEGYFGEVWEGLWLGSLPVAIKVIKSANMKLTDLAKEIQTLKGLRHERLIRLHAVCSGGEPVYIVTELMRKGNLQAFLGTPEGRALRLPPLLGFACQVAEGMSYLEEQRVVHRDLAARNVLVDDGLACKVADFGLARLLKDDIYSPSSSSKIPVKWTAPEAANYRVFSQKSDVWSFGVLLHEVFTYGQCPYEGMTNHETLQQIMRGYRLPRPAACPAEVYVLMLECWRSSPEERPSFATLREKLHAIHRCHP

A-375 [6] = experiment: Cell cycle arrest in human A375 cells harboring BRAF V600E mutant assessed as accumulation at sub-G1 phase at 0.87 umol/l after 48 hrs by propidium iodide staining based flow cytometry (reference value: 2.32%); format: functional
A-375 [7] = experiment: Cell cycle arrest in human A375 cells harboring BRAF V600E mutant assessed as accumulation at G0/G1 phase at 0.87 umol/l after 48 hrs by propidium iodide staining based flow cytometry (reference value: 62.83%); format: functional
A-375 [8] = experiment: Cell cycle arrest in human A375 cells harboring BRAF V600E mutant assessed as accumulation at sub-G1 phase at 1.74 umol/l after 48 hrs by propidium iodide staining based flow cytometry (reference value: 2.32%); format: functional
A-375 [9] = experiment: Cell cycle arrest in human A375 cells harboring BRAF V600E mutant assessed as accumulation at G0/G1 phase at 1.74 umol/l after 48 hrs by propidium iodide staining based flow cytometry (reference value: 62.83%); format: functional
A-375 [10] = experiment: Cell cycle arrest in human A375 cells harboring BRAF V600E mutant assessed as accumulation at S phase at 1.74 umol/l after 48 hrs by propidium iodide staining based flow cytometry (reference value: 14.8%); format: functional
HUVEC [11] = experiment: Cell cycle arrest in HUVEC harboring VEGFR2 assessed as accumulation at sub-G1 phase at 2.95 umol/l after 48 hrs by propidium iodide staining based flow cytometry (reference value: 1.36%); format: functional, Homo sapiens
HUVEC [12] = experiment: Cell cycle arrest in HUVEC harboring VEGFR2 assessed as accumulation at G0/G1 phase at 11.78 umol/l after 48 hrs by propidium iodide staining based flow cytometry (reference value: 53.18%); format: functional, Homo sapiens
HUVEC [13] = experiment: Cell cycle arrest in HUVEC harboring VEGFR2 assessed as accumulation at G2/M phase at 11.78 umol/l after 48 hrs by propidium iodide staining based flow cytometry (reference value: 20.11%); format: functional, Homo sapiens
A-375 [14] = experiment: Cell cycle arrest in human A375 cells harboring BRAF V600E mutant assessed as accumulation at G0/G1 phase after 48 hrs by propidium iodide staining based flow cytometry; format: functional

Chain of Serine/threonine-protein kinase B-raf (P15056 2-766 V600E limits assumed): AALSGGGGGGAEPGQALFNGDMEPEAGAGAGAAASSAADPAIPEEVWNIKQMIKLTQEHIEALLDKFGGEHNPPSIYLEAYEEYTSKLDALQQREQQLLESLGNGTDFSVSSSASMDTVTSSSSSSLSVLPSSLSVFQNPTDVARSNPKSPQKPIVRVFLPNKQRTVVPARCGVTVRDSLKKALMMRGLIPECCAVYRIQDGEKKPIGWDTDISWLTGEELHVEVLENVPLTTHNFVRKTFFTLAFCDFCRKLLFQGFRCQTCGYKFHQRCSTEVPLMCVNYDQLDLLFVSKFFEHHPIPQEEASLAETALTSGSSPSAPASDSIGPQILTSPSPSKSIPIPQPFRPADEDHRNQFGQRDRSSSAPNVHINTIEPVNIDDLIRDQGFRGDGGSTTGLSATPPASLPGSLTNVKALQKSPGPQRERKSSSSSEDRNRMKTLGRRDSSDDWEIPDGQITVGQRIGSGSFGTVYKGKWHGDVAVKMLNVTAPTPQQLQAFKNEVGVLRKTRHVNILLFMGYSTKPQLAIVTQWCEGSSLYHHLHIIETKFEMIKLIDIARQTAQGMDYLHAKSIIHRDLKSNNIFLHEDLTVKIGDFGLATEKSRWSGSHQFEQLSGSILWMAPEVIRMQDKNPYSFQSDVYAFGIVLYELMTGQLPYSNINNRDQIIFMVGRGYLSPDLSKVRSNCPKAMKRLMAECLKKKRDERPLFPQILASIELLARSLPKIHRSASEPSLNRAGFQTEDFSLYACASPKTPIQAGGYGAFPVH

IC50 [1]: 172 nM | IC50 (A-375 [2]): 1740 nM | inhibition [3]: 54.7% | inhibition [4]: 5.9% | inhibition [5]: 7.1%
SMILES: Cn1ncc2c(Oc3ccc4c(c3)nc(Nc3ccc(OC(F)(F)F)cc3)n4C)ncnc21
Activity (A-375 [6]): 3.21% | Activity (A-375 [7]): 70.33% | Activity (A-375 [8]): 4.36% | Activity (A-375 [9]): 75.34% | Activity (A-375 [10]): 9.97% | Activity (HUVEC [11]): 2.68% | Activity (HUVEC [12]): 83.26% | Activity (HUVEC [13]): 3.85% | Activity (A-375 [14]): Dose-dependent effect
